In ChEMBL document CHEMBL3414523, “FimH antagonists: bioisosteres to improve the in vitro and in vivo PK/PD profile” (J Med Chem, 2015):
In brackets after ≈: the same amount, converted by molar mass.

What was measured:
physchem [1] = conditions: octanol/water, pH 7.4
[2] = Apparent permeability across apical to basolateral side in human Caco2 cells by LC/MS analysis; conditions: Caco-2
[3] = Kinetic solubility of the compound at 0.1 to 0.5 mM at pH 7.6 after 15 hrs by UV/Vis spectrophotometry; format: physicochemical; conditions: buffer, read-out: Kinetic_solubility
[4] = Half life in rat liver microsomes at 2 uM after 10 mins by LC/MS/MS analysis
[5] = Apparent permeability across basolateral to apical side in human Caco2 cells by LC/MS analysis; conditions: Caco-2
[6] = Displacement of fluorescently labeled 3'-chloro-N-(2-(3-(3',6'-dihydroxy-3-oxo-3H-spiro[isobenzofuran-1,9'-xanthene]-5-yl)thioureido)ethyl)-4'-((2R,3S,4S,5S,6R)-3,4,5-trihydroxy-6-(hydroxymethyl)tetrahydro-2H-pyran-2-yloxy)biphenyl-4-carboxamide from Escherichia coli recombinant 6-His-tagged FimH CRD expressed in Escherichia coli HM125 after 24 hrs by fluorescence polarization assay
In short: (§1)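 Competitive fluorescence polarization with His6-tagged FimH CRD (thrombin cleavage site) and fixed fluorescent reporter ligand, 24 h incubation to reach equilibrium; polarized excitation 485 nm, emission 528 nm on a plate reader. IC50 from four-parameter nonlinear least-squares fit, converted to KD by a modified Cheng–Prusoff equation accounting for ligand depletion.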

[7] = Displacement of n-heptyl 2-deoxy-alpha-D-mannopyranoside from Escherichia coli recombinant 6-His-tagged FimH CRD expressed in Escherichia coli HM125 after 20 mins by isothermal titration calorimetry
[8] = Plasma protein binding in human by equilibrium dialysis method; format: ADME, cell-free; conditions: read-out: PPB (converted)
[9] = Lipophilicity, log P of the compound; format: physicochemical; conditions: octanol/water
physchem [10] = conditions: buffer, pH 7.4
[11] = Binding affinity to Escherichia coli recombinant 6-His-tagged FimH CRD expressed in Escherichia coli HM125 by isothermal titration calorimetry
[12] = Kinetic solubility of the compound at 0.1 to 0.5 mM at pH 3 to 7.4 after 15 hrs by UV/Vis spectrophotometry; format: physicochemical; conditions: buffer, read-out: Kinetic_solubility
[13] = Half life in rat liver microsomes at 2 uM after 10 mins by LC/MS/MS analysis in presence of NADPH; format: ADME
[14] = Kinetic solubility of the compound at 0.1 to 0.5 mM at pH 6.51 after 15 hrs by UV/Vis spectrophotometry; format: physicochemical; conditions: buffer, read-out: Kinetic_solubility
Mus musculus [15] = experiment: Volume of distribution in C3H/HeN mouse at 50 mg/kg, iv; format: ADME, organism-based; design: dose 50 mg/kg, route intravenous; conditions: in vivo
Mus musculus [16] = experiment: Half life in C3H/HeN mouse at 50 mg/kg, iv; format: ADME, organism-based; design: dose 50 mg/kg, route intravenous; conditions: in vivo
[17] = AUC (0 to infinity) in C3H/HeN mouse at 50 mg/kg, iv; format: ADME, organism-based; design: time infinity, dose 50 mg/kg, route intravenous; conditions: plasma
[18] = Initial plasma concentration in C3H/HeN mouse at 50 mg/kg, iv; format: ADME, organism-based; design: dose 50 mg/kg, route intravenous
[19] = Cmax in urine of C3H/HeN mouse at 50 mg/kg, iv; format: ADME, organism-based; design: dose 50 mg/kg, route intravenous
[20] = Effective permeability coefficient, log Pe after 16 hrs by PAMPA; format: ADME
[21] = Kinetic solubility of the compound at 0.1 to 0.5 mM at pH 6.61 after 15 hrs by UV/Vis spectrophotometry; format: physicochemical; conditions: buffer, read-out: Kinetic_solubility
Mus musculus [22] = experiment: Total clearance in C3H/HeN mouse at 50 mg/kg, iv; format: ADME, organism-based; design: dose 50 mg/kg, route intravenous; conditions: in vivo
[23] = Binding affinity to Escherichia coli recombinant 6-His-tagged FimH CRD expressed in Escherichia coli HM125 after 24 hrs by competitive fluorescence polarization assay
In short: as §1

[24] = Dissociation constant, pKa of the compound by NMR spectroscopy; format: physicochemical
physchem [25] = conditions: buffer, pH 3
[26] = Initial plasma concentration in C3H/HeN mouse at 0.625 mg/kg, iv; format: ADME, organism-based; design: dose 0.625 mg/kg, route intravenous
[27] = AUC (0 to infinity) in C3H/HeN mouse at 0.625 mg/kg, iv; format: ADME, organism-based; design: time infinity, dose 0.625 mg/kg, route intravenous; conditions: plasma
Mus musculus [28] = experiment: Volume of distribution in C3H/HeN mouse at 0.625 mg/kg, iv; format: ADME, organism-based; design: dose 0.625 mg/kg, route intravenous; conditions: in vivo
[29] = Total clearance in C3H/HeN mouse at 0.625 mg/kg, iv; format: ADME, organism-based; design: dose 0.625 mg/kg, route intravenous; conditions: in vivo
[30] = Cmax in urine of C3H/HeN mouse at 0.625 mg/kg, iv; format: ADME, organism-based; design: dose 0.625 mg/kg, route intravenous
Escherichia coli [31] = experiment: (§2) Antimicrobial activity against Escherichia coli UTI89 infected in C3H/HeN mouse urinary tract infection model assessed as bacterial load reduction in bladder at 10 mg/kg, po formulated with 5% DMSO in PBS containing 1% Tween 80 administered 40 mins prior to infection measured after 3 hrs relative to control; format: functional
Escherichia coli [32] = experiment: Antimicrobial activity against Escherichia coli UTI89 infected in C3H/HeN mouse urinary tract infection model assessed as bacterial load reduction in kidney at 1.25 mg/kg, po administered 40 mins prior to infection measured after 3 hrs (reference value: 6 log10 CFU); format: functional
Mus musculus [33] = experiment: Half life in C3H/HeN mouse at 0.625 mg/kg, iv; format: ADME, organism-based; design: dose 0.625 mg/kg, route intravenous; conditions: in vivo
Escherichia coli [34] = experiment: Inhibition of adhesion of Escherichia coli UTI89 clinical isolate to human 5637 cells assessed as MAC90 after 10 mins by flow cytometry; format: functional
Escherichia coli [35] = experiment: Antimicrobial activity against Escherichia coli UTI89 infected in C3H/HeN mouse urinary tract infection model assessed as bacterial load reduction in bladder at 1.25 mg/kg, po administered 40 mins prior to infection measured after 3 hrs (reference value: 6.6 log10 CFU); format: functional
Escherichia coli [36] = experiment: as §2, with “kidney” for “bladder”; format: functional

| logD at 2 h, 1 µM (physchem [1]) | Papp A→B [2] [×10⁻⁶ cm/s] | half-life at 10 min, 2 µM ([4]; liver microsomes) [min] | Papp B→A [5] [×10⁻⁶ cm/s] | fraction unbound [8] | solubility kinetic at 15 h, 500 µM (physchem [10]) [µg/mL] | SMILES | Kd [6] [nM] | Kd [7] [nM] | further results |
| --- | --- | --- | --- | --- | --- | --- | --- | --- | --- |
| 1.4 | 2 | > 60 | 13.2 | 0.01 | – | N#Cc1ccc(-c2ccc(O[C@H]3O[C@H](CO)[C@@H](O)[C@H](O)[C@@H]3O)cc2)cc1 | 2 | 2.8 | solubility kinetic at 15 h [3]: 186 µg/mL (≈ 520 µM) |
| 2.1 | 10 | – | 19 | 0.07 | 21 (≈ 63.2 µM) | OC[C@H]1O[C@H](Oc2ccc(-c3ccccc3)cc2)[C@@H](O)[C@@H](O)[C@@H]1O | 15.1 | – | logP [9]: 2.1; Kd [11]: 17.7 nM |
| – | 7 | – | 9.4 | – | – | CCCCCCCO[C@H]1O[C@H](CO)[C@@H](O)[C@H](O)[C@@H]1O | 28.3 | – | half-life at 10 min, 2 µM ([4]; microsomes): 13 min; solubility kinetic at 15 h [12]: > 3000 µg/mL; Kd [11]: 28.9 nM |
| 2.14 | 4.23 | – | – | – | – | COC(=O)c1ccc(-c2ccc(O[C@H]3O[C@H](CO)[C@@H](O)[C@H](O)[C@@H]3O)cc2)cc1 | 3.6 | – | half-life at 2 µM [13]: 1 min; solubility kinetic at 15 h [14]: 33.8 µg/mL (≈ 86.6 µM) |
| < -1.5 | – | > 60 | – | – | – | O=C(O)c1ccc(-c2ccc(O[C@H]3O[C@H](CO)[C@@H](O)[C@H](O)[C@@H]3O)cc2)cc1 | 17.9 | – | Vz (Mus musculus [15]): 25.2 mL; t1/2 (Mus musculus [16]): 19.8 min; AUC(0-inf) [17]: 23500 ng·h/mL; C0 [18]: 40 µg/mL; Cmax [19]: 300 µg/mL; log Pe [20]: impermeable; solubility kinetic at 15 h [21]: > 3000 µg/mL; CL (Mus musculus [22]): 53.1 mL/h; Kd [11]: 15 nM |
| – | – | – | – | – | – | O=C(NCCNC(=S)Nc1ccc2c(c1)C(=O)OC21c2ccc(O)cc2Oc2cc(O)ccc21)c1ccc(-c2ccc(O[C@H]3O[C@H](CO)[C@@H](O)[C@H](O)[C@@H]3O)c(Cl)c2)cc1 | – | – | Kd [23]: 1.7 nM |
| – | – | – | – | – | – | OC[C@H]1O[C@H](Oc2ccc(-c3ccc(-c4nnn[nH]4)cc3)cc2)[C@@H](O)[C@@H](O)[C@@H]1O | 5.7 | – | pKa [24]: 3.7 |
| -1.1 | 0.22 | – | 0.29 | – | > 150 | N#CNC(=O)c1ccc(-c2ccc(O[C@H]3O[C@H](CO)[C@@H](O)[C@H](O)[C@@H]3O)cc2)cc1 | 8.4 | – | solubility kinetic at 15 h, 500 µM (physchem [25]): > 150 µg/mL; pKa [24]: 2.5 |
| 2.1 | 2.2 | > 60 | 22.1 | 0.11 | 192 (≈ 490 µM) | N#Cc1ccc(-c2ccc(O[C@H]3O[C@H](CO)[C@@H](O)[C@H](O)[C@@H]3O)c(Cl)c2)cc1 | < 1 | 1.3 | C0 [26]: 0.36 µg/mL; AUC(0-inf) [27]: 70 ng·h/mL; Vz (Mus musculus [28]): 52.8 mL; clearance [29]: 3.63 mL/min; Cmax [30]: 10 µg/mL; log10cfu (Escherichia coli [31]): 2.68; log10cfu (Escherichia coli [32]): 1.07; t1/2 (Mus musculus [33]): 10.2 min; Activity (Escherichia coli [34]): 0.094 µg/mL; log10cfu (Escherichia coli [35]): 1.78; log10cfu (Escherichia coli [36]): 1.04 |
| 0.5 | 0.12 | – | 0.61 | – | 12 (≈ 32 µM) | NC(=O)c1ccc(-c2ccc(O[C@H]3O[C@H](CO)[C@@H](O)[C@H](O)[C@@H]3O)cc2)cc1 | 2.8 | – | – |
| 0.8 | 1.1 | – | 0.87 | – | 122 (≈ 313 µM) | CNC(=O)c1ccc(-c2ccc(O[C@H]3O[C@H](CO)[C@@H](O)[C@H](O)[C@@H]3O)cc2)cc1 | 2.9 | 4.3 | – |
| 0.2 | 0.18 | > 60 | 1.3 | 0.52 | > 250 | O=C(c1ccc(-c2ccc(O[C@H]3O[C@H](CO)[C@@H](O)[C@H](O)[C@@H]3O)cc2)cc1)N1CCOCC1 | 3 | 5 | Vz (Mus musculus [15]): 28.3 mL; t1/2 (Mus musculus [16]): 24 min; AUC(0-inf) [17]: 25300 ng·h/mL; C0 [18]: 110 µg/mL; Cmax [19]: 4610 µg/mL; CL (Mus musculus [22]): 49.4 mL/h |
| 0.4 | 0.36 | > 60 | 1.76 | 0.01 | 246 (≈ 599 µM) | CS(=O)(=O)c1ccc(-c2ccc(O[C@H]3O[C@H](CO)[C@@H](O)[C@H](O)[C@@H]3O)cc2)cc1 | 1.7 | 3 | – |
| – | – | > 60 | – | < 0.01 | – | CNS(=O)(=O)c1ccc(-c2ccc(O[C@H]3O[C@H](CO)[C@@H](O)[C@H](O)[C@@H]3O)cc2)cc1 | 2.7 | 3.5 | Vz (Mus musculus [15]): 19.5 mL; t1/2 (Mus musculus [16]): 114 min; AUC(0-inf) [17]: 175000 ng·h/mL; C0 [18]: 152 µg/mL; Cmax [19]: 387 µg/mL; CL (Mus musculus [22]): 7.1 mL/h |
| 1.1 | 0.4 | – | 1.9 | – | > 150 | OC[C@H]1O[C@H](Oc2ccc(-c3cc(F)c(O)c(F)c3)cc2)[C@@H](O)[C@@H](O)[C@@H]1O | 3.7 | – | pKa [24]: 6.5 |
| – | – | – | – | – | – | O=C(NCCOCCOCCNC(=S)Nc1ccc2c(c1)C(=O)OC21c2ccc(O)cc2Oc2cc(O)ccc21)c1ccc(-c2ccc(O[C@H]3O[C@H](CO)[C@@H](O)[C@H](O)[C@@H]3O)c(Cl)c2)cc1 | – | – | Kd [23]: 9.9 nM |
